Source: article PMC7383886 (Diabetes, Obesity & Metabolism, 2020)

Assays:
[1] = tested on: patients with type 2 diabetes inadequately controlled on metformin; assay: HbA1c, phase 2 trial LIBERATE 204; format: in vivo, human
How it was run: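 HbA1c was assessed at week 17, after 16 weeks of double-blind sc treatment on background metformin. Dosing was 4 mg weekly for 4 weeks, 8 mg on day 29, then the assigned dose every 28 days; placebo was matched. The proportion reaching HbA1c <53 mmol/mol (<7%) was compared with placebo by Fisher's exact test in the full analysis set.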

[2] = tested on: patients with type 2 diabetes inadequately controlled on metformin; assay: Fasting plasma glucose; format: in vivo, human; conditions: mean (SD)
How it was run: (§1)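 Adults 18–<75 y with T2D on stable metformin (≥1500 mg/d or maximum tolerated dose) had HbA1c 53–86 mmol/mol and BMI <40. They received double-blind sc test compound or placebo (0.53 mL prefilled syringe): 4 mg weekly on days 1, 8, 15 and 22, 8 mg on day 29, then the assigned dose on days 57 and 85. Measured at baseline and week 17 in the full analysis set; change analysed by MMRM (LS means, 95.1% CIs).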

[3] = tested on: patients with type 2 diabetes inadequately controlled on metformin; assay: Seven-point glucose profile; format: in vivo, human; conditions: full analysis set n = 52, mean (SD)
How it was run: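 Patients self-measured glucose with a provided glucometer for a seven-point profile: 90 min pre- and postprandial readings plus bedtime, recorded in a diary. Mean daily glucose was derived from this profile. Dosing was double-blind sc, with metformin continued: 4 mg weekly ×4, 8 mg on day 29, then the assigned monthly dose on days 57 and 85. Full analysis set; change to week 17 analysed by MMRM with 95.1% CIs.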

[4] = tested on: patients with type 2 diabetes inadequately controlled on metformin; assay: Body weight, LIBERATE 204; format: in vivo, human; conditions: mean (SD)
How it was run: as §1

[5] = tested on: patients with type 2 diabetes inadequately controlled on metformin; assay: Treatment-emergent adverse events and hypoglycaemia, LIBERATE 204; format: in vivo, human
How it was run: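 Safety set comprised all patients receiving any study drug, grouped by treatment actually received; analysed descriptively. TEAEs were adverse events starting or worsening on or after the first dose. Hypoglycaemia AEs required confirmed blood glucose <3.9 mmol/L (<70 mg/dL), coded by MedDRA 16.1. Injection-site reactions and symptomatic hypoglycaemic episodes came from patient diaries. Dosing was double-blind sc on background metformin.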

[6] = tested on: patients with type 2 diabetes inadequately controlled on metformin; assay: Anti-efpeglenatide antibodies, enzyme-linked immunosorbent assay; format: in vivo, human; conditions: log 2-expressed titre of at least 2
How it was run: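 Anti-drug antibodies in patient blood samples were detected by ELISA with an absorbance plate read-out, validated at a central laboratory. Treatment-emergent antibodies were evaluated in the safety set of patients on double-blind sc dosing with background metformin.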

[7] = tested on: patients with type 2 diabetes inadequately controlled on metformin; assay: Neutralizing antibodies, cell-based cAMP-Glo assay; format: in vivo, human; conditions: any patient at any time
How it was run: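 Neutralizing activity of anti-drug antibodies in patient samples was tested in a cell-based assay. Antibody-mediated inhibition of intracellular cAMP was read by cAMP-Glo luminescence; the assay was validated at a central laboratory. Patients received double-blind sc test compound or placebo.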

[8] = tested on: patients with type 2 diabetes inadequately controlled on metformin; assay: Vital signs, LIBERATE 204; format: in vivo, human; conditions: any post-baseline time point from week 2 to week 17 or at follow-up (week 23)
[9] = tested on: patients with T2D who were drug-naïve or on metformin; conditions: 4 mg once weekly; 12 weeks; EXCEED; cited from earlier work
[10] = 8 mg once monthly sc, full analysis set n = 52
[11] = 12 mg once monthly sc, full analysis set n = 52
[12] = 16 mg once monthly sc, full analysis set n = 52
[13] = overall (8, 12 and 16 mg once monthly sc), full analysis set n = 156
[14] = 8 mg once monthly sc, safety set n = 52
[15] = 12 mg once monthly sc, safety set n = 52
[16] = 16 mg once monthly sc, safety set n = 53
[17] = overall (8, 12 and 16 mg once monthly sc), safety set n = 157

## efpeglenatide
[1]; [10]
  Patients with HbA1c <53 mmol/mol (7%) at Week 17: 26 (50.0) n (%)
[1]; [11]
  Patients with HbA1c <53 mmol/mol (7%) at Week 17: 26 (50.0) n (%)
[1]; [12]
  Patients with HbA1c <53 mmol/mol (7%) at Week 17: 24 (46.2) n (%)
[1]; [13]
  Patients with HbA1c <53 mmol/mol (7%) at Week 17: 76 (48.7) n (%)
[2]; [10]
  FPG at Week 17: 7.86 (2.28) mmol/L
[2]; [11]
  FPG at Week 17: 8.09 (2.28) mmol/L
[2]; [12]
  FPG at Week 17: 7.76 (1.93) mmol/L
[2]; [13]
  FPG at Week 17: 7.90 (2.16) mmol/L
[3]; 8 mg once monthly sc
  Mean daily glucose at Week 17: 8.76 (2.13) mmol/L
[3]; 12 mg once monthly sc
  Mean daily glucose at Week 17: 8.89 (2.50) mmol/L
[3]; 16 mg once monthly sc
  Mean daily glucose at Week 17: 8.49 (1.43) mmol/L
[4]; [10]
  Body weight at Week 17: 89.98 (18.12) kg
[4]; [11]
  Body weight at Week 17: 91.87 (15.31) kg
[4]; [12]
  Body weight at Week 17: 85.72 (15.58) kg
[4]; [13]
  Body weight at Week 17: 89.26 (16.49) kg
[5]; [14]
  Any TEAE: 43 (82.7) n (%)
  Any TEAE leading to discontinuation: 6 (11.5) n (%)
  Injection-site reaction: 4 (7.7) n (%)
  SAEs: Any: 0 (0.0) n (%)
  SAEs: GI disorders: 0 (0.0) n (%)
  SAEs: Injury, poisoning and procedural complications: 0 (0.0) n (%)
  SAEs: Neoplasms: benign, malignant and unspecified: 0 (0.0) n (%)
  SAEs: Nervous system disorders: 0 (0.0) n (%)
  SAEs: Psychiatric disorders: 0 (0.0) n (%)
  TEAE: Diarrhoea: 9 (17.3) n (%)
  TEAE: GI disorders: 26 (50.0) n (%)
  TEAE: Nausea: 14 (26.9) n (%)
  TEAE: Vomiting: 8 (15.4) n (%)
[5]; [15]
  Any TEAE: 43 (82.7) n (%)
  Any TEAE leading to discontinuation: 7 (13.5) n (%)
  Injection-site reaction: 4 (7.7) n (%)
  SAEs: Any: 5 (9.6) n (%)
  SAEs: GI disorders: 1 (1.9) n (%)
  SAEs: Injury, poisoning and procedural complications: 1 (1.9) n (%)
  SAEs: Neoplasms: benign, malignant and unspecified: 1 (1.9) n (%)
  SAEs: Nervous system disorders: 1 (1.9) n (%)
  SAEs: Psychiatric disorders: 1 (1.9) n (%)
  TEAE: Diarrhoea: 8 (15.4) n (%)
  TEAE: GI disorders: 29 (55.8) n (%)
  TEAE: Nausea: 24 (46.2) n (%)
  TEAE: Vomiting: 13 (25.0) n (%)
[5]; [16]
  Any TEAE: 43 (81.1) n (%)
  Any TEAE leading to discontinuation: 8 (15.1) n (%)
  Injection-site reaction: 2 (3.8) n (%)
  SAEs: Any: 3 (5.7) n (%)
  SAEs: GI disorders: 0 (0.0) n (%)
  SAEs: Injury, poisoning and procedural complications: 1 (1.9) n (%)
  SAEs: Neoplasms: benign, malignant and unspecified: 1 (1.9) n (%)
  SAEs: Nervous system disorders: 1 (1.9) n (%)
  SAEs: Psychiatric disorders: 0 (0.0) n (%)
  TEAE: Diarrhoea: 11 (20.8) n (%)
  TEAE: GI disorders: 31 (58.5) n (%)
  TEAE: Nausea: 23 (43.4) n (%)
  TEAE: Vomiting: 17 (32.1) n (%)
[5]; any group
  Hypoglycaemia TEAEs (blood glucose ≤3.9 mmol/L [≤70 mg/dL]): No hypoglycaemia TEAEs
[5]; during the study
  AEs of acute or chronic pancreatitis: No AEs of acute or chronic pancreatitis were reported
  Deaths: No deaths
[5]; [17]
  Any TEAE: 129 (82.2) n (%)
  Any TEAE leading to discontinuation: 21 (13.4) n (%)
  Injection-site reaction: 10 (6.4) n (%)
  SAEs: Any: 8 (5.1) n (%)
  SAEs: GI disorders: 1 (0.6) n (%)
  SAEs: Injury, poisoning and procedural complications: 2 (1.3) n (%)
  SAEs: Neoplasms: benign, malignant and unspecified: 2 (1.3) n (%)
  SAEs: Nervous system disorders: 2 (1.3) n (%)
  SAEs: Psychiatric disorders: 1 (0.6) n (%)
  TEAE: Diarrhoea: 28 (17.8) n (%)
  TEAE: GI disorders: 86 (54.8) n (%)
  TEAE: Nausea: 61 (38.9) n (%)
  TEAE: Vomiting: 38 (24.2) n (%)
[6]; [14]
  Antibody formation: Treatment-emergent (titre ≥2): 5 (9.6) n (%)
[6]; [15]
  Antibody formation: Treatment-emergent (titre ≥2): 6 (11.5) n (%)
[6]; [16]
  Antibody formation: Treatment-emergent (titre ≥2): 4 (7.5) n (%)
[7]
  Neutralizing antibodies: no neutralizing antibodies were detected
[8]
  Mean changes from baseline in heart rate, temperature, systolic blood pressure or diastolic blood pressure: no meaningful mean changes
[9]
  HbA1c reduction from baseline compared with once-daily liraglutide: non‐inferior
